pIC50: −log10 of the molar value.

In ChEMBL document CHEMBL4177551, “Bioactive Triterpenoids from the Twigs of Chaenomeles sinensis” (J Nat Prod, 2017) one finds IC50, Activity and viability data, which are given here for 14 compounds.

One data set relates to HCT-15. Description: Cytotoxicity against human HCT15 cells assessed as inhibition of cell growth by SRB assay. The format is functional, cell-based. The method in brief:
(§1)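 Human tumour lines A549, SK-OV-3, SK-MEL-2 and HCT15 (from ATCC) were tested by sulforhodamine B assay. IC50 is the concentration giving 50% inhibition of cell growth. Cisplatin served as positive control.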
For orientation: Sulforhodamine B stains cellular protein and so reports cell mass.

For the next data set, the system named is C6. Description: Neuroprotective activity in rat C6 cells assessed as induction of nerve growth factor secretion at 20 uM incubated for 24 hrs by ELISA method relative to untreated control. In kind it is functional. The method in brief: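 C6 glioma cells seeded at 1 × 10^5 cells/well and cultured 24 h. They were then switched to serum-free DMEM with compound at 20 μM for a further 24 h. NGF secreted into the conditioned medium was quantified by ELISA and expressed as percent of untreated control (100%). Mean ± SD of three independent experiments.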
On the technique in general: In an ELISA, binding on a coated surface is turned into a signal by an enzyme label.

In a further data set the test system is SK-OV-3. Description: Cytotoxicity against human SKOV3 cells assessed as inhibition of cell growth by SRB assay. In kind it is functional, cell-based. The method, boiled down:
as §1

The subject of another data set is SK-MEL-2. The data set is described as follows: Cytotoxicity against human SK-MEL-2 cells assessed as inhibition of cell growth by SRB assay. The format is functional, cell-based. The method, boiled down:
as §1

The nature of data set [1]: Cytotoxicity in rat C6 cells assessed as cell viability at 20 uM incubated for 24 hrs by MTT assay relative to untreated control. In kind it is cell-based. The conditions noted are these: read-out: Activity. The method in brief: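 C6 glioma cells were seeded at 1 × 10^5 cells/well. After 24 h, medium was switched to serum-free DMEM and compounds were added at 20 μM for 24 h. Viability was read by MTT and expressed as % of untreated cells. Values are means ± SD of three independent experiments.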
A general note: Tetrazolium assays rely on reduction of a dye to a coloured formazan, in cell work by metabolically active cells.

The subject of the next data set is A549. The data set is described as follows: Cytotoxicity against human A549 cells assessed as inhibition of cell growth by SRB assay. In kind it is functional, cell-based. The method, boiled down:
as §1

Data set [2] in a line: Cytotoxicity in mouse BV2 cells assessed as cell viability at 20 uM incubated for 24 hrs by MTT assay relative to untreated control. In kind it is cell-based, BV-2. The note with it: read-out: Activity. The method in brief: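 BV2 cells in the LPS-stimulated NO assay (LPS 100 ng/mL, 24 h) were exposed to 20 μM compound. Viability was read by MTT assay and expressed as percent. Mean ± SD of three independent experiments.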

The test system of another data set is BV-2. Description: Anti-inflammatory in mouse BV2 cells assessed as inhibition of LPS-induced nitric oxide production pre-incubated before LPS challenge for 24 hrs by Griess reagent based assay. In kind it is functional, cell-based. The method, boiled down:
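BV2 microglia seeded at 4 × 10^4 cells/well, treated with or without graded compound concentrations, then stimulated with LPS (100 ng/mL) for 24 h. Nitrite in the medium was measured with Griess reagent (0.1% N-1-naphthylethylenediamine dihydrochloride, 1% sulfanilamide, 5% phosphoric acid), 1:1 with supernatant for 10 min, A570. Quantified against a sodium nitrite standard. IC50 = concentration giving 50% inhibition of NO production.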

For `C=C(C)[C@@H]1CC[C@]2(C(=O)O)CC[C@]3(C)[C@H](CC[C@@H]4[C@@]5(C)CC[C@H](OC(=O)/C=C/c6ccc(O)c(O)c6)C(C)(C)[C@@H]5CC[C@]43C)[C@@H]12`, the negative logarithm of the IC50 (pIC50) is less than 5.00 in the data set on HCT-15, less than 5.00 with SK-OV-3, less than 5.00 with SK-MEL-2 and 5.00 with A549. Also, the Activity in the data set on C6 is 355.7%. For the same compound, the viability at 24 h, 20 µM in data set [1] was found to be 95%.
`C=C(C)[C@@H]1CC[C@]2(C(=O)O)CC[C@]3(C)[C@H](CC[C@@H]4[C@@]5(C)CC[C@H](OC(=O)/C=C\c6ccc(O)c(O)c6)C(C)(C)[C@@H]5CC[C@]43C)[C@@H]12`: the pIC50 is 5.42 in the data set on HCT-15; 5.12 in the data set with SK-OV-3; 5.17 with SK-MEL-2; 4.87 in the data set on BV-2; 6.05 with A549. For the same compound, in data set [2], the viability at 24 h, 20 µM was 35.3%.
For the compound `CC1(C)CC[C@]2(C(=O)O)CC[C@]3(C)C(=CC[C@@H]4[C@@]5(C)C[C@@H](O)[C@@H](O)C(C)(C)[C@@H]5CC[C@]43C)[C@@H]2C1`, in data set [2], the viability at 24 h, 20 µM was 87%. Further, the pIC50 with BV-2 was 4.67.
As for `C=C(C)[C@@H]1CC[C@]2(CO)CC[C@]3(C)[C@H](CC[C@@H]4[C@@]5(C)CC[C@H](OC(=O)/C=C\c6ccc(O)c(O)c6)C(C)(C)[C@@H]5CC[C@]43C)[C@@H]12`, the pIC50 in the data set on HCT-15 is less than 5.00; in the data set on SK-OV-3 it was 5.08; in the data set on SK-MEL-2, 5.70; in the data set on A549, less than 5.00.
Take `COc1cc(/C=C\C(=O)O[C@H]2[C@H](O)C[C@]3(C)[C@H]4CC=C5[C@H]6[C@](C(=O)O)(CC[C@@H](C)[C@@]6(C)O)CC[C@@]5(C)[C@]4(C)CC[C@H]3C2(C)C)ccc1O`: the viability at 24 h, 20 µM in data set [2] is 111%. For the same compound, the pIC50 with BV-2 is 4.43.
Consider `C=C(C)[C@@H]1CC[C@]2(CO)CC[C@]3(C)[C@H](CC[C@@H]4[C@@]5(C)CC[C@H](OC(=O)/C=C/c6ccc(O)c(O)c6)C(C)(C)[C@@H]5CC[C@]43C)[C@@H]12`, for which the negative logarithm of the IC50 (pIC50) with HCT-15 was less than 5.00; in the data set with SK-OV-3, 5.05; with SK-MEL-2, 5.54; with A549, less than 5.00.
On to `C=C(C)[C@@H]1CC[C@]2(C(=O)O)CC[C@]3(C)[C@H](CC[C@@H]4[C@@]5(C)C[C@@H](O)[C@H](O)C(C)(C)[C@@H]5CC[C@]43C)[C@@H]12` [ALPHITOLIC ACID], for which the viability at 24 h, 20 µM in data set [2] amounted to 71%. Moreover, the pIC50 with BV-2 is 4.84.
Consider `C=C(C)[C@@H]1CC[C@]2(C(=O)O)CC[C@]3(C)[C@H](CC[C@@H]4[C@@]5(C)CC[C@H](O)C(C)(C)[C@@H]5CC[C@]43C)[C@@H]12` [BETULINIC ACID], for which the pIC50 is 5.06 in the data set with HCT-15; less than 5.00 in the data set with SK-OV-3; less than 5.00 with SK-MEL-2; 5.35 in the data set on BV-2; 5.51 in the data set on A549. The Activity in the data set with C6 came out at 177.6%. Besides, the viability at 24 h, 20 µM in data set [2] came to 59.6%; in data set [1], 77.3%.
Take `C[C@H]1[C@H](C)CC[C@]2(C(=O)O)CC[C@]3(C)C(=CC[C@@H]4[C@@]5(C)C[C@@H](O)[C@H](O)C(C)(C)[C@@H]5CC[C@]43C)[C@H]12` [COROSOLIC ACID]: the viability at 24 h, 20 µM in data set [2] was found to be 100%. In the data set on BV-2, the pIC50 is 4.33.
Consider `C=C(C)[C@@H]1CC[C@]2(CO)CC[C@]3(C)[C@H](CC[C@@H]4[C@@]5(C)CC[C@H](O)[C@](C)(CO)[C@@H]5CC[C@]43C)[C@@H]12` [ILEKUDINOL C], for which the pIC50 is less than 5.00 with HCT-15; less than 5.00 with SK-OV-3; less than 5.00 in the data set with SK-MEL-2; 4.59 with BV-2; 5.29 with A549. The viability at 24 h, 20 µM in data set [2] amounted to 88%.
Regarding `CC1(C)CC[C@]2(C(=O)O)CC[C@]3(C)C(=CC[C@@H]4[C@@]5(C)C[C@@H](O)[C@H](O)C(C)(C)[C@@H]5CC[C@]43C)[C@@H]2C1` [MASLINIC ACID], the viability at 24 h, 20 µM in data set [2] was determined as 30.4%. Also, the pIC50 in the data set with BV-2 is 4.75.
`CCCCC/C=C/C(=O)CCc1ccc(O)c(OC)c1` [SHOGAOL]: the Activity with C6 was determined as 168.6%. Moreover, the viability at 24 h, 20 µM in data set [1] is 126%.
Regarding `CNC(=N)NCCC[C@H](N)C(=O)O` [TILARGININE], the viability at 24 h, 20 µM in data set [2] amounted to 114%. For the same compound, in the data set with BV-2, the negative-log IC50 (pIC50) was 4.66.
In the case of `C[C@@H]1CC[C@]2(C(=O)O)CC[C@]3(C)C(=CC[C@@H]4[C@@]5(C)C[C@@H](O)[C@H](O)C(C)(C)[C@@H]5CC[C@]43C)[C@@H]2[C@]1(C)O` [TOMENTIC ACID], the Activity in the data set on C6 is given as 167.4%. Besides, in data set [1], the viability at 24 h, 20 µM was 100%.

The pIC50 is the negative decadic logarithm of the IC50, by convention in mol/L.
